The source of these data is ChEMBL document CHEMBL1145959, “Design and synthesis of 8-hydroxy-[1,6]naphthyridines as novel inhibitors of HIV-1 integrase in vitro and in infected cells” (J Med Chem, 2003).

The subject of data set [1] is MT4. The data set can be described thus: Cell culture inhibitory concentration which inhibits 95% spread of HIV infection in cell culture, using HIV-1 IIIB variant and MT-4 T-lymphoid cells. It is filed as functional. Conditions: Homo sapiens, read-out: CIC95.
Data set [2] concerns MT4. Kind of data set: Cytotoxicity of compound was determined on MT-4 cells. The class given is functional, Homo sapiens. The gist of the method:
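MT-4 cultures incubated 4 days with inhibitor. Toxicity scored by visual inspection for cytopathic effects: gross morphological changes, altered growth pattern, and metabolic change seen as lack of change in the medium pH indicator. Cell numbers also checked; cells typically double at least 4 times over the 4 days.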

Data set [3] concerns the target Human immunodeficiency virus type 1 integrase (Human immunodeficiency virus 1, UniProt Q7ZJM1). The data set can be described thus: Compound was tested for its ability to inhibit the strand transfer of the integration process catalyzed by HIV integrase.
A short description of data set [4]: Peak plasma level of compound (10 mg/kg) administered orally to rats after 60 min was determined. More on the design: dose 10 mg/kg, route oral. It is filed as ADME, organism-based. Conditions: rat, po. The gist of the method:
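Rats dosed orally at 10 mg/kg as a 3.0 mg/mL aqueous solution with 1% methylcellulose and 1% DMSO. Plasma concentration followed over time, with Cmax taken as the peak plasma level.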

The structures appear in SMILES notation.

Sequence of Human immunodeficiency virus type 1 integrase (Q7ZJM1 whole entry): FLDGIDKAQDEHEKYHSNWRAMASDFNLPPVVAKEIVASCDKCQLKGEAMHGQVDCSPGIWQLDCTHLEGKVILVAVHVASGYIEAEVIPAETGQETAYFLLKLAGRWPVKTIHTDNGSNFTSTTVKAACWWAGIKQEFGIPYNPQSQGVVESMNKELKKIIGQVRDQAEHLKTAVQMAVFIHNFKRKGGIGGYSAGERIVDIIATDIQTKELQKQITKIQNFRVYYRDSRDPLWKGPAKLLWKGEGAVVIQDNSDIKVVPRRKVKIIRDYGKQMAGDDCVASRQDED

Consider `O=C(c1cccc(Cc2ccccc2)c1)c1ccc2cccnc2c1O`, for which the IC95 in the data set on MT4 [1] is 5 µM. The Cytotoxicity with MT4 [2] was found to be 1.25 µM.
In the case of `O=c1c2cc(Cc3ccccc3)ccc2oc2ccc(O)c(O)c12`, half-maximal inhibition in data set [3] (IC50) was put at 600 nM. Also, in the data set with MT4 [1], the IC95 is 6 µM. The Cytotoxicity in the data set on MT4 [2] was determined as 3 µM.
In the case of `O=C(c1cccc(Cc2ccccc2)c1)c1ncc2cccnc2c1O`, half-maximal inhibition in data set [3] (IC50) was put at 40 nM. Besides, the IC95 in the data set with MT4 [1] was 6.2 µM. In the data set with MT4 [2], this molecule showed a Cytotoxicity of 12.5 µM.
`O=C(c1cc(Cc2ccccc2)cc(CN2CCCS2(=O)=O)c1)c1ncc2cccnc2c1O`: the highest level in data set [4] (Cmax) was 1170 nM. Further, the IC50 – broadly, the concentration that gives 50% inhibition – in data set [3] is 10 nM. For the same molecule, in the data set with MT4 [1], the IC95 is 0.39 µM. In the data set on MT4 [2], the Cytotoxicity was more than 12.5 µM.
In turn, `O=C(O)C(=O)CC(=O)c1cccc(Cc2ccccc2)c1` yielded an IC50 in data set [3] of 10 nM. Further, the IC95 in the data set with MT4 [1] was 1.11 µM. The Cytotoxicity in the data set with MT4 [2] was more than 50 µM.
Molecule `O=C(c1cc(Cc2ccccc2)ccn1)c1ccc2cccnc2c1O` came in with an IC50 in data set [3] of 50 nM. Also, the IC95 in the data set with MT4 [1] was 2.5 µM. The Cytotoxicity with MT4 [2] amounted to 2.5 µM.
With `O=C(c1cccc(Cc2ccccc2)c1)c1oc2cccnc2c1O`, the IC50 in data set [3] worked out at 1000 nM. The IC95 in the data set with MT4 [1] was more than 50 µM. The molecule further came in with a Cytotoxicity with MT4 [2] of 12.5 µM.
